Results on 16 compounds are retold here after PubChem BioAssay.

Calls of active or inactive are those of the source.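 The calls were made as follows, unless noted: active = viability at or below 30% in both replicate assays; inconclusive = viability at or below 30% in just one of the two assays; inactive = the rest.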

A short description of experiment [1]: Her2 expression decrease, cell viability multiplex – SKBR3 breast tumor cells, AlphaScreen, ATP viability, primary screen (AID 461;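 active = Her2 level under about 52% in both replicate screens, with viability over 70% of control, limit read from the data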;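 as to Her2 level: lower value means less Her2 protein in the cells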;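 as to viability: percent of carrier control wells set as 100% viability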). The settings on record: SKBR3 Her2 protein level, 18-24 h, measured here: SKBR3 viability, ATP luminescence, at 10 µM.
Experiment [2] has as its target Receptor tyrosine-protein kinase erbB-2 (Homo sapiens) (UniProt P04626). The description is as above. The settings on record: 18-24 h, at 10 µM, stronger effect = lower value.
Experiment [3] is described as follows: reduced viability of SK-BR-3 breast cancer cells – cell-based, 24 h, human, pilot screen (AID 572;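 active = viability at or below 10% of carrier control in both of two separate runs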;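 also: compound exposure lasted between 18 and 24 h rather than exactly 24 h; 100% = carrier-treated control wells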). The following applies: SK-BR-3 viability, CellTiter-Glo luminescence, at 10 µM, stronger effect = lower value. A general note: Cellular ATP, detected with luciferase, serves as a proxy for viable cell number.
Experiment [4] can be described thus: HUVEC growth inhibition – cell-based, human, primary screen (AID 575).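 Also: 100% = median of untreated cell wells with 0.1% DMSO on each plate.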 The following applies: HUVEC proliferation, CellTiter-Glo luminescence, 72 h; at 10 µM; stronger effect = lower value. The essentials:
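Assay system: Primary human umbilical vein endothelial cells | Quantity: 1250 cells per well | Medium: Supplemented EBM, 2% fetal bovine serum | Detection: CellTiter-Glo luminescence measuring cellular ATP | Read-out: % viability vs DMSO wells | Plate: Collagen-coated 384-well format | Times: 72 h exposure, 37 °C, 5% CO2, 30 min RT equilibration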

Experiment [5] can be described thus: H69AR cell proliferation blockers – human, duplicate replicates, primary screen (AID 580;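 active = viability at or under a set limit in both replicates, limit being median viability minus 3 SD, cut at about 48% in these data, passing the limit was not always enough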;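 also: 100% = mean luminescence of untreated wells and 0% = no signal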). The following applies: H69AR lung tumor cells viability, ATP luminescence, 72 h; at 10 µM; stronger effect = lower value.
A short description of experiment [6]: MRP1 drug-resistance reversers in H69AR cells – cell-based, doxorubicin co-treatment, pilot screen (AID 601;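 active = viability loss from added drug above about 55%, and viability with drug at most 40%, in both replicates, limit read from the data, passing the limit was not always enough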). The settings on record: CellTiter-Glo, 72 h, at 10 µM; for differential viability (reversal): stronger effect = higher value.
Experiment [7] can be described thus: yeast transport mutant growth inhibition pilot in 384-well plates, post-Golgi transport modulator project (AID 636; in the data active = inhibition above about 31%). The following applies: absorbance 615 nm, about 18 h, stronger effect = higher value.
Experiment [8] in a line: growth suppression of yeast trafficking mutant, preliminary HTS, modulators of trafficking downstream of Golgi apparatus project, 1536-format plate, OD 615 nm (AID 637; in the data active = inhibition above about 30%). The following applies: yeast transport mutant growth, absorbance 615 nm, 18 h; stronger effect = higher value.
[9] abbreviates: H69AR cells + 2 uM doxorubicin, measured here: viability with 2 uM doxorubicin, stronger effect = lower value.
Where [10] appears, read: H69AR cells, compound alone cytotoxicity.

Receptor tyrosine-protein kinase erbB-2 (Homo sapiens), sequence (P04626 whole entry, looked up): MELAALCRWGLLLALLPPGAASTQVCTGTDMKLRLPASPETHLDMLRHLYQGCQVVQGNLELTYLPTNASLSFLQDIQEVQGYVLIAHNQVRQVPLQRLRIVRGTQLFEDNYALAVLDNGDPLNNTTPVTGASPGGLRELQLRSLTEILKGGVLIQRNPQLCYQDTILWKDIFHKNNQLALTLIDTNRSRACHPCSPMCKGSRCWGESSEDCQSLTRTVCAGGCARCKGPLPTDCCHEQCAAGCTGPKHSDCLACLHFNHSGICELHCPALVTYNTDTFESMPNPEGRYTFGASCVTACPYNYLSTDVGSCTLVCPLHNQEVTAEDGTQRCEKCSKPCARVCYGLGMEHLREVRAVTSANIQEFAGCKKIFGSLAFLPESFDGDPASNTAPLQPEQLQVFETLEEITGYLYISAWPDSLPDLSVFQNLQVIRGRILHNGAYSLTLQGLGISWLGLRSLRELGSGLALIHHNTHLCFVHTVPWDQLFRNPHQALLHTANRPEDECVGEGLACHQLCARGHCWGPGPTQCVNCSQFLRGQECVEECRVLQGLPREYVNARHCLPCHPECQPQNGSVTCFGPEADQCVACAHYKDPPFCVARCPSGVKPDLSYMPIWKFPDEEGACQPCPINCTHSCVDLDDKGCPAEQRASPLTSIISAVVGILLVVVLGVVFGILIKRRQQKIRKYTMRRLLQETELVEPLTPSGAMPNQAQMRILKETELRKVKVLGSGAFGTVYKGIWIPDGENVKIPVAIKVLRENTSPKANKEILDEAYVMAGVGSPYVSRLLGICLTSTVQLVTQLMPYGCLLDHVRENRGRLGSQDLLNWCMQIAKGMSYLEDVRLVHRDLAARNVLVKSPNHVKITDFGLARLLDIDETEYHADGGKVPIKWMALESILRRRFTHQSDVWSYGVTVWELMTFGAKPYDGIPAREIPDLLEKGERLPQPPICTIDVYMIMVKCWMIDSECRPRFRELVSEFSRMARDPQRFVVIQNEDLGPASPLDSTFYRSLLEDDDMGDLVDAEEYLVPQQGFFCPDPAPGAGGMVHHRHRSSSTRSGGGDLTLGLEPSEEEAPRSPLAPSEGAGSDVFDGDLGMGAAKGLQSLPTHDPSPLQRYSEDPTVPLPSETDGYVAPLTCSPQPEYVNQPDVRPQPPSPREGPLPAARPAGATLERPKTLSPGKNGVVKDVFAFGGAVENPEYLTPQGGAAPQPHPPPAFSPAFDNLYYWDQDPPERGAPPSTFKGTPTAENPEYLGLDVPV

As to `Fc1ccc(Cn2nnc(-c3ccc(CN4CCOCC4)cc3)n2)cc1`, the viability was 88% in experiment [1]; 88% (inactive) in experiment [3]; 108% (inactive) in experiment [4]; 103% (inactive) in experiment [5]; 96.3% in experiment [6] (setting [9]); 103% in experiment [6] (setting [10]). In addition, the Her2 level in experiment [2] is 122% (inactive). Further, the differential viability (reversal) in experiment [6] (H69AR cells + 2 uM doxorubicin) was 6.81% (inactive). Besides, the inhibition was 84.7% (active) in experiment [7] and 43% (active) in experiment [8].

In the case of `CC1(C)Cc2noc(N)c2C(C)(C)N1OC(=O)c1ccco1`, the viability is 118% in experiment [1]; 118% (inactive) in experiment [3]; 93.1% (inactive) in experiment [4]; 94.5% (inactive) in experiment [5]; 91.7% in experiment [6] (setting [9]); 94.5% in experiment [6] (setting [10]). The Her2 level in experiment [2] is 82.5% (inactive). The differential viability (reversal) in experiment [6] (H69AR cells + 2 uM doxorubicin) was 2.83% (inactive). The inhibition in experiment [7] is -3.55% (inactive); in experiment [8] it was 3.81% (inactive).

Turning to `COc1ccc(NC(=O)c2cc(C)on2)cc1OC`, the viability was 110% in experiment [1]; 110% (inactive) in experiment [3]; 104% (inactive) in experiment [4]; 96.7% (inactive) in experiment [5]; 88.6% in experiment [6] (setting [9]); 96.7% in experiment [6] (setting [10]). In experiment [2], the Her2 level is 93% (inactive). The differential viability (reversal) in experiment [6] (H69AR cells + 2 uM doxorubicin) was 8.07% (inactive). Besides, the inhibition in experiment [7] was -5.87% (inactive); in experiment [8], 3.28% (inactive).

In the case of `Nc1nc(N)nc(-c2ccccc2)n1`, the viability in experiment [1] was 97.5%; in experiment [3] it was 97.5% (inactive); in experiment [4] it was 107% (inactive); in experiment [5], 99.8% (inactive); in experiment [6] (setting [9]) it was 95.4%; in experiment [6] (setting [10]), 99.8%. Also, the Her2 level in experiment [2] was 106% (inactive). Also, the differential viability (reversal) in experiment [6] (H69AR cells + 2 uM doxorubicin) was 4.35% (inactive). Also, the inhibition is -1.05% (inactive) in experiment [7] and -0.16% (inactive) in experiment [8].

Take `Cc1ccc(Nc2cc(C)nc3ncnn23)c(Cl)c1`: the viability is 85% in experiment [1]; 85% (inactive) in experiment [3]; 87% (inactive) in experiment [4]; 97% (inactive) in experiment [5]; 84.9% in experiment [6] (setting [9]); 97% in experiment [6] (setting [10]). Moreover, the Her2 level in experiment [2] was 88.5% (inactive). The differential viability (reversal) in experiment [6] (H69AR cells + 2 uM doxorubicin) is 12.2% (inactive). Besides, the inhibition in experiment [7] is -3.33% (inactive); in experiment [8], -2.3% (inactive).

As to `COc1ccc(OCc2nc(N)nc(Nc3cccc(C)c3C)n2)cc1`, the viability was 98.5% in experiment [1]; 98.5% (inactive) in experiment [3]; 111% (inactive) in experiment [4]; 103% (inactive) in experiment [5]; 96% in experiment [6] (setting [9]); 103% in experiment [6] (setting [10]). Also, the Her2 level in experiment [2] is 120% (inactive). In experiment [6] (H69AR cells + 2 uM doxorubicin), the differential viability (reversal) is 7.49% (inactive). Further, the inhibition in experiment [7] is -4.55% (inactive); in experiment [8], -6% (inactive).

As for `O=C(CSc1nnc(-c2cccs2)o1)N1CCOCC1`, the viability in experiment [1] is 107%; in experiment [3] it was 107% (inactive); in experiment [4] it was 99.4% (inactive); in experiment [5], 96.6% (inactive); in experiment [6] (setting [9]) it was 101%; in experiment [6] (setting [10]) it was 96.6%. Further, the Her2 level in experiment [2] was 92.5% (inactive). In addition, in experiment [6] (H69AR cells + 2 uM doxorubicin), the differential viability (reversal) was -4.63% (inactive). Besides, the inhibition is -3.6% (inactive) in experiment [7] and -1.45% (inactive) in experiment [8].

For `CC(C)(C)n1nnnc1CN1CCC(NC(=O)NC2CCCCC2)CC1`, the viability is 95% in experiment [1]; 95% (inactive) in experiment [3]; 97% (inactive) in experiment [4]; 106% (inactive) in experiment [5]; 91.3% in experiment [6] (setting [9]); 106% in experiment [6] (setting [10]). The Her2 level in experiment [2] was 72% (inactive). The differential viability (reversal) in experiment [6] (H69AR cells + 2 uM doxorubicin) is 15.1% (inactive). In addition, the inhibition in experiment [7] was -5.53% (inactive); in experiment [8], -2.5% (inactive).

For the compound `O=C(Oc1ccc2c(c1)CCC2)N1CCOCC1`, the viability is 90% in experiment [1]; 90% (inactive) in experiment [3]; 99.9% (inactive) in experiment [4]; 95.6% (inactive) in experiment [5]; 88.9% in experiment [6] (setting [9]); 95.6% in experiment [6] (setting [10]). The Her2 level in experiment [2] is 144% (inactive). In addition, the differential viability (reversal) in experiment [6] (H69AR cells + 2 uM doxorubicin) was 6.64% (inactive). Further, the values for the inhibition in experiment [7] and in experiment [8] were 4.87% (inactive) and -5% (inactive), respectively.

Take `Oc1cnc2ccccc2c1CN1CCOCC1`: the viability in experiment [1] was 98.5%; in experiment [3], 98.5% (inactive); in experiment [4], 113% (inactive); in experiment [5] it was 101% (inactive); in experiment [6] (setting [9]), 104%; in experiment [6] (setting [10]), 101%. Besides, the Her2 level in experiment [2] is 92% (inactive). In experiment [6] (H69AR cells + 2 uM doxorubicin), the differential viability (reversal) was -2.39% (inactive). Also, the values for the inhibition in experiment [7] and in experiment [8] were -3.16% (inactive) and -0.16% (inactive), respectively.

Take `Cn1nnnc1SCC(=O)N1CCN(c2cccc(Cl)c2)CC1`: the viability in experiment [1] was 108%; in experiment [3] it was 108% (inactive); in experiment [4], 97.2% (inactive); in experiment [5], 85.6% (inactive); in experiment [6] (setting [9]) it was 77.5%; in experiment [6] (setting [10]), 85.6%. In experiment [2], the Her2 level was 89% (inactive). Also, the differential viability (reversal) in experiment [6] (H69AR cells + 2 uM doxorubicin) was 8.05% (inactive). Moreover, the inhibition in experiment [7] is -1.43% (inactive); in experiment [8], -1.11% (inactive).

On to `CCOc1ccc(S(=O)(=O)n2nc(C)cc2C)c2ccccc12`, for which the viability in experiment [1] is 83.5%; in experiment [3], 83.5% (inactive); in experiment [4] it was 71.2% (inactive); in experiment [5] it was 79.7% (inactive); in experiment [6] (setting [9]), 77.6%; in experiment [6] (setting [10]), 79.7%. Moreover, in experiment [2], the Her2 level is 89.5% (inactive). The differential viability (reversal) in experiment [6] (H69AR cells + 2 uM doxorubicin) is 2.17% (inactive). The inhibition is -1.03% (inactive) in experiment [7] and 2% (inactive) in experiment [8].

Take `O=C(COC(=O)CCC(=O)c1cccs1)NCc1ccco1`: the viability is 98% in experiment [1]; 98% (inactive) in experiment [3]; 89.3% (inactive) in experiment [4]; 79.8% (inactive) in experiment [5]; 77.3% in experiment [6] (setting [9]); 79.8% in experiment [6] (setting [10]). Further, the Her2 level in experiment [2] is 109% (inactive). In addition, in experiment [6] (H69AR cells + 2 uM doxorubicin), the differential viability (reversal) was 2.55% (inactive). Moreover, the inhibition in experiment [7] was -3.59% (inactive); in experiment [8], -1.5% (inactive).

As to `COC(=O)c1ccc(NC(=O)C(C)N2C(=O)c3ccccc3C2=O)cc1` (stereo not given), the viability was 109% in experiment [1]; 109% (inactive) in experiment [3]; 108% (inactive) in experiment [4]; 108% (inactive) in experiment [5]; 92.8% in experiment [6] (setting [9]); 108% in experiment [6] (setting [10]). In addition, the Her2 level in experiment [2] was 94% (inactive). In experiment [6] (H69AR cells + 2 uM doxorubicin), the differential viability (reversal) was 14.8% (inactive). In addition, the values for the inhibition in experiment [7] and in experiment [8] were 0.41% (inactive) and -3.65% (inactive), respectively.

Take `Brc1ccc(-c2cn3cccnc3n2)cc1`: the viability was 130% in experiment [1]; 130% (inactive) in experiment [3]; 86.3% (inactive) in experiment [4]; 104% (inactive) in experiment [5]; 97.1% in experiment [6] (setting [9]); 104% in experiment [6] (setting [10]). Besides, the Her2 level in experiment [2] was 97.5% (inactive). Further, the differential viability (reversal) in experiment [6] (H69AR cells + 2 uM doxorubicin) was 6.97% (inactive). Also, the inhibition in experiment [7] was -3.87% (inactive); in experiment [8], 0.97% (inactive).

On to `CCOC(=O)c1[nH]c2ccccc2c1NC(=O)c1ccco1`, for which the viability in experiment [1] is 102%; in experiment [3], 102% (inactive); in experiment [4] it was 106% (inactive); in experiment [5], 80.3% (inactive); in experiment [6] (setting [9]), 83.2%; in experiment [6] (setting [10]), 80.3%. Besides, in experiment [2], the Her2 level was 79% (inactive). Moreover, the differential viability (reversal) in experiment [6] (H69AR cells + 2 uM doxorubicin) is -2.98% (inactive). For the same compound, the inhibition was -7.03% (inactive) in experiment [7] and 4.33% (inactive) in experiment [8].

One may read the viability as a read-out of living cells in per cent, often relative to untreated cells. A word on the inhibition: it is the drop in the measured response relative to a control, in per cent.
